Data on 97 compounds can be found in ChEMBL document CHEMBL4513216, “Probing the Open Global Health Chemical Diversity Library for Multistage-Active Starting Points for Next-Generation Antimalarials” (ACS Infect Dis, 2020).

A short description of this data set: Toxicity liver stage against HepG2, at 10uM. To be noted: human, HepG2-A16-CD81EGFP cells; read-out: INHIBITION
It is filed as cell-based. Further details: test concentration 10 uM, cell line HepG2-A16-CD81EGFP. In a few lines:
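Uninfected HepG2-A16-CD81EGFP cells, 3 × 10^3 per well, 1536-well, plated on prespotted compound at 10 μM final, parasite-free screening media added to match infected plates; puromycin 10 μM positive, DMSO 0.5% negative; run in parallel with 48 h PbLuc assay at 37 °C, 5% CO2; viability by CellTiter-Glo luminescence, normalized to controls.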
Take `O=C(COCc1ccccc1)N1CCCC(OCc2cccnc2)C1` (configuration not stated): the cytotoxicity at 10 µM was -2.65%.
Under `O=C1[C@@H]2CC[C@@H](CN(C3CSCCSC3)C2)N1Cc1cscn1` stands -15.1%; under `O=C(Nc1ccccc1C(=O)NCCCN1CCOCC1)c1ccco1`, 8.17%.
Under `CCN(C)c1ncnc2c1CCN(C(=O)c1ccc(C)o1)CC2` stands -0.796%; under `Cn1nccc1C1CCN(CC(O)c2cccc(F)c2)CC1` (configuration not stated), -11.8%; under `CC(C)Cc1noc(CN2CCN(C(=O)c3cccs3)CC2)n1`, -14.3%.
Next, `COc1ccc2cc(C(=O)N3CCCC3Cn3cc(C)cn3)[nH]c2c1` (configuration not stated): -0.743%; `CCOCC(=O)N1C[C@@H]2COC[C@]2(c2nc(C)no2)C1`: -90.9%; `O=C1CC[C@H]2[C@H](CCN2c2ncc(F)cn2)N1c1cccnc1`: 0.864%.
On to `CN(C)C(=O)CN1CC[C@@H]2O[C@@H](COCc3cccnc3)CC[C@@H]21`, for which the cytotoxicity at 10 µM was -67.2%.
Next, `Cn1ccnc1CN1CCN(c2ccc(C#N)cc2F)CC1`: -2.06%; `Cc1cnn(CC2CC2)c1NC(=O)c1cccnc1O`: 6.62%; `CCS(=O)(=O)N1C[C@H]2CN(Cc3ccc(OC)cc3)C(=O)[C@H]2C1`: -1.34%.
Take `OCCN1CCOC2(CCCN(c3ncccn3)C2)C1` (configuration not stated): the cytotoxicity at 10 µM was determined as 9.55%.
Under `CC(=O)N1CCN(C(=O)Cn2ccc3c(Cl)cccc32)CC1` stands -0.643%; under `COc1c(CNC2(c3noc(C)n3)CCC2)c(C(C)C)nn1C`, 2.08%.
In the case of `CN1CC(=O)N(c2ccsc2)CC12CCN(C(=O)c1cccn1C)C2` (configuration not stated), the cytotoxicity at 10 µM is -75.7%.
Next, `Cn1cc(C2CCCN2C(=O)c2cnc(-c3cccs3)s2)cn1` (configuration not stated): 4.99%; `O=C(NCCn1ccnc1)c1ccn(-c2ccccc2F)n1`: 0.533%.
Under `CCn1c(C2CCN(C(=O)c3ccc4sc(C)nc4c3)CC2)n[nH]c1=O` stands -18%; under `CCc1cnc(CN2CCOC(c3nc(C)n[nH]3)C2)o1` (configuration not stated), -4.83%; under `O=C(NCC1CC1)[C@H]1C[C@@H]2CCN(Cc3nccs3)C[C@@H]2O1`, -1.7%.
Next, `O=C1COC2(CCN(C(=O)C3CC=CC3)CC2)CN1Cc1cccnc1`: 3.27%.
Turning to `Cc1ccsc1C(=O)NCc1ccnc(OCC(F)(F)F)c1`, the cytotoxicity at 10 µM was -6.19%.
For `O=c1oc(-c2cccs2)nn1CC(O)c1ccccc1F` (configuration not stated), the cytotoxicity at 10 µM was -14.7%.
Under `COc1ccc(C)c2c1N(C(=O)c1ccc3nnc(C)n3c1)CCC2` stands 2.84%; under `NC(=O)c1cc(C2CCCN(CCOc3ccc(F)cc3)C2)n[nH]1` (configuration not stated), -7.92%; under `CCCc1cc(=O)[nH]c(-n2nc(-c3cccs3)cc2N)n1`, 11.2%.
Under `CCN(Cc1ccoc1)c1ncc(S(N)(=O)=O)s1` stands 5.73%; under `Cc1ccsc1CN(CCCN(C)C)Cc1ccccn1`, -4.11%; under `N#Cc1c(CN2CCCC2Cn2cncn2)cn2ccccc12` (configuration not stated), -2.49%.
For `CC(C(=O)N(C)Cc1nnc2n1CCC2)S(C)(=O)=O` (configuration not stated), the cytotoxicity at 10 µM is -6.56%.
Under `CC(C)C(=O)N1CCC[C@]2(C(=O)N(C)C)CN(c3ccccn3)C[C@@H]2C1` stands 30.7%; under `Cc1cnc(C)c(N2CCN(CCCc3ccncc3)CC2)n1`, -15.4%; under `CCn1ccnc1CN1CCN(CC(O)CN2CCOCC2)CC1` (configuration not stated), -7.83%.
Turning to `CC(C)CNC(=O)N1CCC2(CC1)OC(C(N)=O)Cn1ccnc12` (configuration not stated), the cytotoxicity at 10 µM was -103%.
With `CCCN(CCC)S(=O)(=O)c1cc(NC(C)=O)ccc1C`, the cytotoxicity at 10 µM is -148%.
With `CC(=O)NCC(=O)N1Cc2ccnn2CC(COCCN(C)C)C1` (configuration not stated), the cytotoxicity at 10 µM amounted to 6.15%.
Under `COc1cccc2c1OCC(Cc1ccc(N)nc1C)C2` (configuration not stated) stands 3.29%; under `N#CCCN(CC1CCCO1)C(=O)c1ccsc1` (configuration not stated), 0.325%.
Next, `O=C(NC1CC1)C1CNCCN1C(=O)CCOc1ccccc1` (configuration not stated): 2.08%.
For the compound `CC(C)c1noc(CCC(=O)N2CCCC(n3ccnc3)C2)n1` (configuration not stated), the cytotoxicity at 10 µM came out at 5.58%.
Next, `CC(=O)CCCC(=O)N(Cc1ccsc1)CC(C)C`: -50.3%; `O=C(Nc1cccnc1-n1cncn1)C1CCC1`: -4.32%; `CCc1nc(CNC(C)(CO)C2CCCCC2)no1` (configuration not stated): -13.1%.
Next, `O=C(C1CC=CC1)N1CCC2(CC1)OCCO2`: 6.9%.
Under `COCCO[C@H]1CCN(C(=O)c2cnccn2)[C@H]1Cc1ccncc1` stands -70.3%; under `COC(=O)CC(NC(=O)CCn1cccn1)c1ccc(C)cc1` (configuration not stated), 3.28%.
With `CCc1csc(C2CCCN(C(=O)c3ccccn3)C2)n1` (configuration not stated), the cytotoxicity at 10 µM is 1.36%.
Next, `COc1ccc2c(c1)OCC(Cc1cncc(N)c1)C2` (configuration not stated): -0.918%; `CC1c2ncc(Cn3cccn3)n2CCN1S(C)(=O)=O` (configuration not stated): -99.2%.
As to `COC(=O)Cn1c(=O)[nH]c2cn(-c3ccc(C)cc3)c(=O)n21`, the cytotoxicity at 10 µM turned out to be 0.413%.
On to `CC(=O)Nc1ccc(SCC(O)COCc2ccc3c(c2)OCO3)cc1` (configuration not stated), for which the cytotoxicity at 10 µM amounted to 3.56%.
Under `Cc1c(C(=O)N2CCCN(S(C)(=O)=O)CC2)cnn1C` stands 17.2%; under `COc1cc(NC(=O)c2ccc(C)cc2C)c(C(=O)N(C)C)cc1OC`, -0.414%; under `CCC[C@H]1CN(CCOC)C[C@@H]1NC(=O)Cn1cc(C)cn1`, 4.83%.
On to `Cn1cc(N2CCN(c3ccc(C#N)c(Cl)c3)CC2=O)cn1`, for which the cytotoxicity at 10 µM was -3.81%.
Under `O=C(Cc1cccs1)NCC1(O)CCc2ccccc2C1` (configuration not stated) stands -10.1%; under `CC(=O)N1CCN(C(=O)CN2CCCC2Cn2nc(C)cc2C)CC1` (configuration not stated), -12.2%.
Under `Cc1noc(C)c1C(=O)N1CCCC1(C)C(=O)NC1CCCC1` (configuration not stated) stands -1.33%.
Next, `CC(NC(=O)NCCc1nc(C(F)(F)F)cs1)C(=O)N(C)C` (configuration not stated): 5.04%.
As for `O=C([C@H]1CCCO1)N1Cc2nccn2CC(COc2cccnc2)C1` (some centres not stated), the cytotoxicity at 10 µM stood at 7.45%.
Under `CC(C)NC(=O)CCNC(=O)c1cnc(Cc2ccc(F)cc2)s1` stands 2.87%; under `CC(Cn1ccnc1)NC(=O)N1CCCN(Cc2cccs2)CC1` (configuration not stated), -12.4%.
Next, `CC(C)C(=O)NCCNc1nccc(-c2cc(C(=O)O)ccn2)n1`: -24%; `Cc1ccc(-c2csc(-c3cccc(C(=O)O)c3)n2)cc1`: 3.21%.
Next, `CNC(=O)c1c(C)cccc1NCC(=O)Nc1cc(C)nn1C`: -0.503%; `Cc1cccc(Nc2cc(C)nc(C3CCCCN3CC(N)=O)n2)n1` (configuration not stated): -4.03%; `CNc1ccnc(N2C[C@H]3CC[C@@H](C2)N(CCOC)C3=O)n1`: 7.64%.
In the case of `CC(NC(=O)NCCCn1ccnc1)c1nncn1C` (configuration not stated), the cytotoxicity at 10 µM was determined as 0.277%.
For `CN(Cc1cnn(C)c1)C1CCCN(Cc2noc(C3CC3)n2)C1` (configuration not stated), the cytotoxicity at 10 µM was -8.44%.
Next, `CNc1cccc(C2CCCN(C(=O)c3ccn(C)n3)C2)n1` (configuration not stated): -13.4%; `CSc1cccc(CC(=O)N[C@@H]2CCNC[C@H]2O)c1`: -1.72%; `Cc1cnn(CC2CCN(CC(O)COc3ccccc3)CC2)c1` (configuration not stated): -1.62%.
Under `Cc1noc(C(C)N2CCN(CCC(=O)N3CCOCC3)CC2)n1` (configuration not stated) stands -0.0308%; under `CN1CCN(C(=O)c2cn(Cc3ccccc3)c3ncccc23)CC1`, -6.63%.
Under `COc1cccc(N2CCC(CNc3cc(C)nc4ncnn34)C2)c1` (configuration not stated) stands 59.7%; under `CC(C)c1ncc2c(n1)CN(Cc1cccc(OCC(N)=O)c1)CC2`, -7.44%; under `CC(=O)N1CCCN(C(C)C(=O)Nc2ccnn2C(C)C)CC1` (configuration not stated), -6.22%.
Turning to `CN(C)Cc1nn(C)c2c1CN(C(=O)c1ccc[nH]1)C2`, the cytotoxicity at 10 µM came to 9.22%.
Next, `CCC12CN3CC(CC)(CN(C1)C3c1[nH]c(=O)[nH]c(=O)c1C)C2=O` (configuration not stated): 12.5%.
As for `COc1ccc(C2(NC(=O)C3CC(=O)N(C)C3)CCCC2)cc1` (configuration not stated), the cytotoxicity at 10 µM turned out to be 14.7%.
Under `CS(=O)(=O)c1ccc(C(=O)N2CCCC(n3cncn3)C2)o1` (configuration not stated) stands 7.85%; under `Clc1cccc2c3c([nH]c12)CCN(Cc1cc2n(n1)CCCNC2)C3`, -17.1%; under `Cc1cccc(CN2CCC(Cc3ccccc3F)CC2)n1`, 1.88%.
In the case of `Cc1cc(N2CCC(O)(CN(C)C(=O)CCN)CC2)c2cnccc2n1`, the cytotoxicity at 10 µM was -3.3%.
Under `CCc1nc(C2CCCN2C(=O)Cc2cccs2)no1` (configuration not stated) stands -7.85%; under `O=C(Cn1cnnn1)NC(c1ccccc1)c1ccc2c(c1)CCCO2` (configuration not stated), -1.47%.
Next, `O=C1CCC(c2nc(C3CCN(C(=O)Cc4cccs4)CC3)no2)N1` (configuration not stated): -2.83%; `CC(c1nnc(-c2ccccc2)o1)N1CCC(Nc2ccccc2)CC1` (configuration not stated): 5.1%; `CC(C)Cc1ncc2c(n1)CN(c1nccc(N(C)C)n1)C2`: -6.1%.
Next, `NC(=O)c1cc(NC(=O)N2CCCCCC2)ccc1F`: 0.692%; `CCc1noc(CN(CC)C(=O)c2ccc3ncsc3c2)n1`: 12.2%; `CCOCCN1CCN(CCc2nc3ccccc3c(=O)[nH]2)CC1`: 4.12%.
With `COc1ccc(C(CO)NC(=O)Nc2cccnc2)cc1` (configuration not stated), the cytotoxicity at 10 µM is -15.7%.
Under `Fc1ccc(NCc2nnsc2Cl)c(OC(F)F)c1` stands 0.811%; under `CCn1ncc2c1CCCC2NCc1ccc(OC)c(F)c1` (configuration not stated), -6.07%.
